Assay results pooled from the literature.
Lines come from different studies, so protocols differ.

SMILES | tested on | assay | system | conditions | measurement | result
O=c1[nH]c2sc(-c3ccc(Cl)cc3)cc2c(=O)n1O | HFF | cell growth or viability, MTS | – | 10 µM, 7 days | viability | 101%
Cn1ccc(COc2cnc(C(N)=O)cc2-c2ccc(O[11CH3])cc2F)n1 | – | – | male mouse, lung | intravenous, 2.5 MBq, 5 min | tracer uptake | 2.61 %ID/g
Nc1ccc(C=Cc2ccc([125I])cc2)cc1 | – | – | Swiss mouse, brain | intravenous, 5 µCi, 2 min | tracer uptake | 2.29 %ID/g
O=c1[nH]c2sc(-c3ccc(F)cc3)cc2c(=O)n1O | HFF | cell growth or viability, MTS | – | 10 µM, 7 days | viability | 112%
O=C(CN1C(=O)Cc2c([nH]c3ccc(Br)cc23)-c2ccc(Cl)cc21)N1CCNCC1 | J774 | cell growth or viability, WST-1 | – | 24 h | CC50 | ≤ 10 µM
O=C(CCCCCCC(=O)Nc1ccc(CC[18F])cc1)NO | – | – | male nude mouse, stomach | intravenous, 2 h, tumour-bearing | tracer uptake | 1 %ID/g
Nc1nc(O)c2ncn(COC(CO)CO)c2n1 | HFF | cell growth or viability, ATP luminescence | – | – | CC50 | > 150 µM
O=C(CN1C(=O)Cc2c([nH]c3ccc(Br)cc23)-c2ccc(Cl)cc21)N1CCOCC1 | J774 | cell growth or viability, WST-1 | – | 24 h | CC50 | ≤ 10 µM
Cc1c(C(=O)O)sc2[nH]c(=O)n(O)c(=O)c12 | HFF | cell growth or viability, MTS | – | 10 µM, 7 days | viability | 94%
CC1COc2ccccc2N1C(=O)C(Cl)Cl (stereo not drawn) | – | metabolic stability | male monkey, liver microsomes | 5 µM, pH 7.4 | microsomal CLint | 900 µL/min/mg
O=c1[nH]c2cc(-c3ccccc3)sc2c(=O)n1O | HFF | cell growth or viability, MTS | – | 10 µM, 7 days | viability | 85%
CCN(CC)C(=O)CN1C(=O)Cc2c([nH]c3ccc(Br)cc23)-c2ccc(Cl)cc21 | J774 | cell growth or viability, WST-1 | – | 24 h | CC50 | ≥ 100 µM
CN(C(=O)n1cnc(-c2ccc[n+]([O-])c2)c1)C1CCCCC1 | – | – | male cynomolgus monkey, plasma | oral, 0.1 mg/kg | Cmax | 37.1 ng/mL
O=c1[nH]c2sc3c(c2c(=O)n1O)CCNC3 | HFF | cell growth or viability, MTS | – | 10 µM, 7 days | viability | 107%
CCc1cc(/C(C)=N/OCc2ccc(C3CCCCC3)c(C(F)(F)F)c2)ccc1CN1CC(C(=O)O)C1 | Cytochrome P450 2E1 (CYP2E1, Homo sapiens, UniProt P05181) | enzyme activity, inhibitor | human, liver microsomes | 100 µM, 20 min | inhibition | 32.6%
